We go through seven compounds from ChEMBL document CHEMBL4190199, “Antimalarial Activities of Alkyl Cyclohexenone Derivatives Isolated from the Leaves of Poupartia borbonica” (J Nat Prod, 2017).

Each structure is given as a SMILES string. ≈ marks a conversion by molar mass, not a printed value.

Data set [1] concerns HeLa. The experiment in a line: Cytotoxicity against human HeLa cells after 48 hrs by WST-1 assay. It is filed as functional, cell-based. An outline of the steps:
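HeLa cells seeded at 6000 per well in medium containing test compounds and incubated 48 h. WST-1 then added for 30 min at 37 °C, absorbance read at 450 nm. Results expressed as percent of untreated control cells; IC50 taken from graphs.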

Data set [2] has as its system WI-38. Nature of the data set: Cytotoxicity against human WI38 cells after 48 hrs by WST-1 assay. The data set is classed as cell-based. The settings on record: WI-38, 48 h.
Data set [3] deals with Plasmodium falciparum. The experiment in a line: Antiplasmodial activity against asexual erythrocyte stage of chloroquine-sensitive Plasmodium falciparum 3D7 infected in human red blood cells after 48 hrs by lactate dehydrogenase assay. The data set is classed as functional, organism-based. The settings on record: 3D7, 48 h. An outline of the steps:
(§1)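 P. falciparum asexual blood stages in human A+ erythrocytes, RPMI 1640 with HEPES, NaHCO3, glutamine, glucose, hypoxanthine, gentamycin and 10% human A+ serum. Parasitemia 2%, hematocrit 1%. Eight 2-fold dilutions in triplicate, DMSO at most 1%. After 48 h, growth read by pLDH activity. Artemisinin positive control. IC50 read from graphs.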

In data set [4] the test system is Plasmodium falciparum. The experiment in a line: Antiplasmodial activity against asexual erythrocyte stage of chloroquine-resistant Plasmodium falciparum W2 infected in human red blood cells after 48 hrs by lactate dehydrogenase assay. It is filed as functional, organism-based. The conditions noted are these: W2, 48 h. An outline of the steps:
as §1

Data set [5] in a line: Selectivity index, ratio of IC50 for human WI38 cells to IC50 for asexual erythrocyte stage of chloroquine-resistant Plasmodium falciparum W2 infected in human red blood cells. The data set is classed as toxicity, cell-based. The conditions noted are these: read-out: Ratio IC50.
A short description of data set [6]: Selectivity index, ratio of IC50 for human WI38 cells to IC50 for asexual erythrocyte stage of chloroquine-sensitive Plasmodium falciparum 3D7 infected in human red blood cells. It is filed as toxicity, cell-based. The settings on record: read-out: Ratio IC50.
The nature of data set [7]: Hemolytic activity in human RBC at 10 ug/ml after 1 hr relative to control. The data set is classed as ADME, cell-based, Erythrocyte. The conditions noted are these: red blood cells, read-out: Activity. Put shortly: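 Human A+ erythrocytes, 10% (v/v) in PBS, incubated in triplicate with compounds at final 10 µg/mL (DMSO <1%) for 1 h at room temperature with agitation. Mixtures centrifuged 5 min at 2000 rpm, supernatant absorbance read at 550 nm. 1% (v/v) Triton X-100 served as 100% lysis and PBS as 0% lysis.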

The species entered for data set [8] is Danio rerio. The experiment in a line: Toxicity in 72 hrs post fertilized zebra fish embryo assessed as mortality at 1 ug/ml replaced once daily for 3 days. The data set is classed as organism-based. The conditions noted are these: zebrafish, in vivo. Put shortly: (§2)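 Dechorionated zebrafish embryos, 25 per condition, duplicate geometric series. The first step spanned 10 to 0.001 µg/mL and the second was narrowed to 10 to 1 µg/mL. Compound was diluted from DMSO in fish medium, final DMSO at most 0.4%. Treatment was renewed daily for 3 days, with untreated and 0.4% DMSO controls. Embryos were observed daily until 72 hpf.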

In data set [9] the test system is Plasmodium berghei. Nature of the data set: Antimalarial activity against Plasmodium berghei NK173 infected in Swiss mouse assessed as inhibition of parasitemia at 15 mg/kg, ip qd administered 4 hrs post infection for 3 days measured on day 5 by Giemsa staining based microscopy relative to control. The data set is classed as functional. An outline of the steps:
(§3)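 Female Swiss mice (10 weeks, 25 ± 2 g), groups of five, infected ip with 2 × 10^7 P. berghei NK173 parasitized red cells. 15 mg/kg ip in 7% Tween 80/3% EtOH in sterile water, first dose 4 h post-infection (day 0), then once daily for 3 more days. Parasitemia read on Giemsa-stained tail-blood thin smears (≥500 erythrocytes). Inhibition calculated against vehicle controls at days 5 and 7.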

For data set [10], the system named is Plasmodium berghei. The experiment in a line: Antimalarial activity against Plasmodium berghei NK173 infected in Swiss mouse assessed as inhibition of parasitemia at 15 mg/kg, ip qd administered 4 hrs post infection for 3 days measured on day 7 by Giemsa staining based microscopy relative to control. It is filed as functional. An outline of the steps: as §3

For data set [11], the species on record is Danio rerio. The experiment in a line: Toxicity in 48 hrs post fertilized zebra fish embryo assessed as cumulative mortality at 1 to 10 ug/ml replaced once daily for 3 days. The data set is classed as organism-based. The conditions noted are these: zebrafish, in vivo, 72 h. An outline of the steps: as §2
The species entered for data set [12] is Danio rerio. Nature of the data set: Toxicity in 24 to 72 hrs post fertilized zebra fish embryo assessed as bradycardia at 2 to 2.5 ug/ml replaced once daily for 3 days. The conditions noted are these: zebrafish, in vivo. The data set is classed as organism-based. An outline of the steps:
as §2

The nature of data set [13]: Toxicity in 48 hrs post fertilized zebra fish embryo assessed as embryo mortality at 2 ug/ml replaced once daily for 3 days. It is filed as organism-based, Danio rerio. The settings on record: zebrafish, in vivo; read-out: Activity. An outline of the steps:
as §2

The species entered for data set [14] is Danio rerio. Nature of the data set: Toxicity in 72 hrs post fertilized zebra fish embryo assessed as morphological changes at 1 ug/ml replaced once daily for 3 days. The data set is classed as organism-based. The settings on record: zebrafish, in vivo. An outline of the steps:
as §2

For data set [15], the species on record is Danio rerio. Nature of the data set: Toxicity in 72 hrs post fertilized zebra fish embryo assessed as body axis deformation measured after third treatment dose replaced once daily for 3 days. The data set is classed as organism-based. The settings on record: zebrafish, in vivo. An outline of the steps: as §2
The species named for data set [16] is Danio rerio. The experiment in a line: Toxicity in 24 to 72 hrs post fertilized zebra fish embryo assessed as death at 3 to 10 ug/ml measured within 1 day post dose. It is filed as organism-based. The conditions noted are these: zebrafish, in vivo. An outline of the steps: as §2
For data set [17], the species on record is Danio rerio. Nature of the data set: Toxicity in 24 to 72 hrs post fertilized zebra fish embryo assessed as percentage of bradycardia developed embryos at 2 to 2.5 ug/ml replaced once daily for 3 days measured each day until 72 hrs post fertilization. The data set is classed as organism-based. The conditions noted are these: zebrafish, in vivo. An outline of the steps: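 Dechorionated zebrafish embryos, 25 per condition, exposed from 24 hpf. Compound in DMSO diluted in zebrafish medium (final DMSO at most 0.4%). Treatment replaced once daily for 3 days, with a narrowed 10–1 µg/mL range run in duplicate. Embryos observed daily to 72 hpf for mortality, disintegration, bradycardia and morphology. Untreated and 0.4% DMSO groups of 25 served as controls.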

The species named for data set [18] is Danio rerio. Nature of the data set: Toxicity in 72 hrs post fertilized zebra fish embryo assessed as cumulative mortality measured after third treatment dose replaced once daily for 3 days. The settings on record: zebrafish, in vivo. The data set is classed as organism-based. An outline of the steps:
as §2

In data set [19] the test system is Mus musculus. Nature of the data set: Toxicity in Swiss mouse assessed as mortality at 15 mg/kg, ip qd measured on day 7. The data set is classed as organism-based. The settings on record: in vivo.
The species entered for data set [20] is Danio rerio. Nature of the data set: Toxicity in 24 to 72 hrs post fertilized zebra fish embryo assessed as embryo disintegration at 3 to 10 ug/ml replaced once daily for 3 days. The data set is classed as organism-based. The settings on record: zebrafish, in vivo. Put shortly:
as §2

Data set [21] is filed under the species Danio rerio. The experiment in a line: Toxicity in 72 hrs post fertilized zebra fish embryo assessed as decrease in pericardial function measured after third treatment dose replaced once daily for 3 days. The data set is classed as organism-based. The settings on record: zebrafish, in vivo. Put shortly:
as §2

The species entered for data set [22] is Danio rerio. The experiment in a line: Toxicity in 24 to 72 hrs post fertilized zebra fish embryo assessed as death at 10 ug/ml measured within 1 day post dose. The data set is classed as organism-based. The conditions noted are these: zebrafish, in vivo. Put shortly:
as §2

Data set [23] is filed under the species Danio rerio. Nature of the data set: Toxicity in 72 hrs post fertilized zebra fish embryo assessed as death measured after third treatment dose replaced once daily for 3 days. The data set is classed as organism-based. The settings on record: zebrafish, in vivo. Put shortly:
as §2

In data set [24] the test system is Plasmodium falciparum. Nature of the data set: Antiplasmodial activity against chloroquine-sensitive Plasmodium falciparum F32-Tanzania after 48 hrs by [3H]-hypoxanthine incorporation assay. The data set is classed as functional, organism-based.

Take `CC[C@@]1(O)C(=O)OCc2c1cc1n(c2=O)Cc2cc3ccccc3nc2-1` [CAMPTOTHECIN]: the IC50 lay within 0.08 to 0.23 µg/mL (≈ 0.23 to 0.66 µM) in data set [1] and 0.03 to 0.086 µg/mL (≈ 0.0861 to 0.247 µM) in [2].
Regarding `C[C@@H]1CC[C@H]2[C@@H](C)C(=O)O[C@@H]3O[C@@]4(C)CC[C@@H]1[C@]32OO4` [ARTEMISININ], the IC50 in data set [3] was in the range of 4 to 14 nM; in data set [4] it was 0.01 to 0.035 µg/mL (≈ 0.0354 to 0.124 µM).
Regarding `CCCCCCCCCCCCCCC[C@@H]1C[C@@]2(O)CC(=O)C=C[C@@]2(O)O1`, the IC50 in data set [1] is 1.44 to 3.77 µg/mL (≈ 3.78 to 9.91 µM); in data set [2] it was 1.04 to 2.73 µg/mL (≈ 2.73 to 7.17 µM); in data set [3] it was 690 to 1810 nM; in data set [4], 0.37 to 0.97 µg/mL (≈ 0.972 to 2.55 µM). Further, the selectivity ratio in data set [5] amounted to 2.81; in data set [6], 1.51. Also, in data set [7], the hemolysis at 1 h, 10 ug/ml is less than 1%.
For `CCCCCC/C=C\CCCCCCCC(=O)C[C@@]1(O)C=CC(=O)[C@@H](O)C1`, the IC50 in data set [1] is 1.31 to 3.45 µg/mL (≈ 3.46 to 9.11 µM); in data set [2], 1.01 to 2.66 µg/mL (≈ 2.67 to 7.03 µM); in data set [3] it was 430 to 1130 nM; in [4], 0.48 to 1.27 µg/mL (≈ 1.27 to 3.35 µM). The selectivity ratio in [5] stood at 2.1; in data set [6], 2.34. Further, in data set [7], the hemolysis at 1 h, 10 ug/ml is less than 1%.
For `CCCCCC/C=C\CCCCCCC[C@@H]1C[C@@]2(O)CC(=O)C=C[C@@]2(O)O1`, the Activity entry in data set [8] is recorded as “Non-Toxic”; in data set [11] it was “Toxic”; in [12], “Toxic”; in data set [14], “Non-Toxic”; in [15], “Toxic”; in data set [16] it was “Toxic”. In addition, the Activity is given as 5% in data set [17]; “Toxic” in [18]; “Toxic” in data set [19]; “Toxic” in data set [20]; “Toxic” in [21]; “Toxic” in data set [22]. Further, the Activity result in data set [23] is on record as “Toxic”. Also, the inhibition in vivo at 15 mg/kg in [9] was found to be 59.1%; in data set [10], 69.5%. The IC50 in data set [1] was in the range of 0.8 to 2.1 µg/mL (≈ 2.11 to 5.55 µM); in data set [2], 0.6 to 1.58 µg/mL (≈ 1.58 to 4.17 µM); in [3], 340 to 900 nM; in data set [4] it was 0.21 to 0.55 µg/mL (≈ 0.555 to 1.45 µM). For the same compound, the selectivity ratio in data set [5] was 2.86; in [6], 1.76. The mortality at 72 h, 2 ug/ml in data set [13] worked out at 60%. In data set [7], the hemolysis at 1 h, 10 ug/ml was less than 1%.
With `CCCCCC/C=C\CCCCCCCC(O)C[C@]1(O)C=C[C@@H](O)[C@@H](O)C1` (stereo partly drawn), the midpoint of inhibition in data set [24], the IC50, lay at 86.4 µg/mL (≈ 226 µM).
In data set [3], `O=c1c(O)c(-c2ccc(O)c(O)c2)oc2cc(O)cc(O)c12` [QUERCETIN] displayed an IC50 of 17500 nM.
